# Published values pooled from the literature.
# Compare with care: the assays were run in different laboratories.
# Cell line: HeLa
Compound,effect on,method,tested at,time,endpoint,result
C[C@@H](NC(=O)[C@H](CCCCNC(=O)C(F)(F)F)NS(C)(=O)=O)C(=O)N[C@@H](CCCNC(=N)N)C(N)=O,cell growth or viability,MTT,,72 h,EC50,52.1 to 75.8 µM
COc1cc(C)c(-c2c(C)cc(OC)c3c(=O)cc(-c4ccc(Br)cc4)oc23)c2oc(-c3ccc(Br)cc3)cc(=O)c12,cell growth or viability,MTT,,48 h,IC50,35.8 µM
COc1cccc2c1C(=O)c1c(O)c3c(c(O)c1C2=O)C[C@@](O)(C(=O)CO)C[C@@H]3O[C@H]1C[C@H](N)[C@H](O)[C@H](C)O1,cell growth or viability,MTT,,24 h,IC50,1.71 µg/mL
CCCCCCCCCCCCNC(=S)NCCCC[C@H](NC(=O)OCc1ccccc1)C(=O)N[C@@H](C)C(=O)N[C@@H](CCCNC(=N)N)C(N)=O,cell growth or viability,MTT,,72 h,EC50,41.4 to 53.1 µM
Cc1ccc(NC(=O)c2ccc(CN3CCN(C)CC3)cc2)cc1Nc1nccc(-c2cccnc2)n1,cell growth or viability,MTT,20 µM,48 h,inhibition,21%
CCOCCOCCOCCNC(=S)NCCCC[C@H](NS(C)(=O)=O)C(=O)N[C@@H](C)C(=O)N[C@@H](CCCNC(=N)N)C(N)=O,cell growth or viability,MTT,,72 h,EC50,> 100 µM
COc1cc(OC)c(C(=O)/C=C/c2ccc(Br)cn2)c(OC)c1,colony formation,,4 µM,7 days,inhibition,~100%
COc1cc(C)c(-c2c(C)cc(OC)c3c(=O)cc(-c4ccc(N(C)C)cc4)oc23)c2oc(-c3ccc(N(C)C)cc3)cc(=O)c12,cell growth or viability,MTT,,48 h,IC50,1.4 µM
COc1cc(F)ccc1-c1cc(Nc2cc(CS(C)(=N)=O)ccn2)ncc1F (stereo not drawn),cell growth or viability,,,24 h,GI50,0.045 µM
